The record followed here is ChEMBL document CHEMBL1649395, “Synthesis and antibacterial activity of novel ketolides with 11,12-sulfur contained aryl alkyl side chains” (2011).

Values after ≈ are worked out from the molar mass of the structure shown.

What all share (assay type): functional
In assay [1] the test system is Streptococcus pyogenes. Description: Antibacterial activity against erythromycin-susceptible Streptococcus pyogenes 07U084 by broth microdilution method. The essentials: (§1)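 Strains were ATCC reference strains or clinical isolates from China's national antimicrobial resistance surveillance network (MOHNARIN). In vitro activity was measured by broth microdilution following NCCLS recommendations. Results are reported as minimum inhibitory concentration (MIC) in mg/L.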
A general note: Broth dilution looks for growth in wells or tubes with falling amounts of substance.

Assay [2] deals with Staphylococcus epidermidis. Description: Antibacterial activity against methicillin-susceptible Staphylococcus epidermidis 07C134 by broth microdilution method. The essentials:
(§2)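 Clinical isolates were supplied by China's Ministry of Health National Antimicrobial Resistance Investigation Net (MOHNARIN). Activity was reported as minimum inhibitory concentration (MIC), determined by broth microdilution following NCCLS recommendations.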

In assay [3] the test system is Haemophilus influenzae. Description: Antibacterial activity against erythromycin-susceptible Haemophilus influenzae ATCC 49247 by broth microdilution method. The essentials:
as §1

In assay [4] the test system is Streptococcus pyogenes. Description: Antibacterial activity against erythromycin-resistant Streptococcus pyogenes 03-233 by broth microdilution method. An outline of the steps: as §2
Assay [5] deals with Staphylococcus epidermidis. Description: Antibacterial activity against methicillin-susceptible Staphylococcus epidermidis 07T202 by broth microdilution method. The essentials: as §1
The test system of assay [6] is Streptococcus pyogenes. Description: Antibacterial activity against erythromycin-resistant Streptococcus pyogenes 01-533 by broth microdilution method. An outline of the steps:
as §2

In assay [7] the test system is Haemophilus influenzae. Description: Antibacterial activity against erythromycin-susceptible Haemophilus influenzae 07O114 by broth microdilution method. The essentials: as §1
The subject of assay [8] is Staphylococcus epidermidis. Description: Antibacterial activity against methicillin-resistant Staphylococcus epidermidis 07R066 by broth microdilution method. The essentials:
as §2

For assay [9], the system named is Streptococcus pneumoniae. Description: Antibacterial activity against erythromycin-resistant Streptococcus pneumoniae 07P390 by broth microdilution method. The essentials:
as §2

For assay [10], the system named is Staphylococcus aureus. Description: Antibacterial activity against methicillin-susceptible Staphylococcus aureus ATCC 29213 by broth microdilution method. The essentials: as §1
Assay [11] deals with Haemophilus influenzae. Description: Antibacterial activity against erythromycin-susceptible Haemophilus influenzae 07O394 by broth microdilution method. An outline of the steps:
as §1

The subject of assay [12] is Streptococcus pneumoniae. Description: Antibacterial activity against erythromycin-resistant Streptococcus pneumoniae 07D201 by broth microdilution method. An outline of the steps: as §2
For assay [13], the system named is Staphylococcus epidermidis. Description: Antibacterial activity against methicillin-resistant Staphylococcus epidermidis 07A066 by broth microdilution method. The essentials:
as §2

The test system of assay [14] is Streptococcus pyogenes. Description: Antibacterial activity against erythromycin-susceptible Streptococcus pyogenes 07U086 by broth microdilution method. The essentials: as §1
In assay [15] the test system is Staphylococcus aureus. Description: Antibacterial activity against methicillin-susceptible Staphylococcus aureus ANS46 by broth microdilution method. The essentials:
as §1

The test system of assay [16] is Streptococcus pneumoniae. Description: Antibacterial activity against erythromycin-susceptible Streptococcus pneumoniae 07H252 by broth microdilution method. The essentials:
as §1

Assay [17] relates to Streptococcus pneumoniae. Description: Antibacterial activity against erythromycin-susceptible Streptococcus pneumoniae ATCC 49619 by broth microdilution method. The essentials:
as §1

Assay [18] has as its system Haemophilus influenzae. Description: Antibacterial activity against erythromycin-susceptible Haemophilus influenzae 07O339 by broth microdilution method. The essentials: as §1

As for `CC[C@H]1OC(=O)[C@H](C)C(=O)[C@H](C)[C@@H](O[C@@H]2O[C@H](C)C[C@H](N(C)C)[C@H]2O)[C@@](C)(OC)C[C@@H](C)C(=O)[C@H](C)[C@H]2N(CCCSc3nc(-c4ccccc4)cs3)C(=O)O[C@]12C`, the MIC in the assay on Streptococcus pyogenes [1] came to 0.25 µg/mL (≈ 0.295 µM); in [2], 0.5 µg/mL (≈ 0.591 µM); in the assay with Haemophilus influenzae [3], 16 µg/mL (≈ 18.9 µM); against Streptococcus pyogenes [4], 32 µg/mL (≈ 37.8 µM); in [5], 32 µg/mL (≈ 37.8 µM); against Streptococcus pyogenes [6], 1 µg/mL (≈ 1.18 µM). Further, the MIC in the assay on Haemophilus influenzae [7] came out at 32 µg/mL (≈ 37.8 µM); in [8], 0.5 µg/mL (≈ 0.591 µM); with Streptococcus pneumoniae [9], 0.25 µg/mL (≈ 0.295 µM); in the assay with Staphylococcus aureus [10], 0.5 µg/mL (≈ 0.591 µM); in the assay with Haemophilus influenzae [11], 32 µg/mL (≈ 37.8 µM); with Streptococcus pneumoniae [12], 8 µg/mL (≈ 9.45 µM). In addition, the MIC in [13] came to 0.5 µg/mL (≈ 0.591 µM); against Streptococcus pyogenes [14], 0.25 µg/mL (≈ 0.295 µM); in the assay with Staphylococcus aureus [15] it was 32 µg/mL (≈ 37.8 µM); in the assay on Streptococcus pneumoniae [16], 0.5 µg/mL (≈ 0.591 µM); with Streptococcus pneumoniae [17], 0.25 µg/mL (≈ 0.295 µM); with Haemophilus influenzae [18], 32 µg/mL (≈ 37.8 µM).

With `CC[C@H]1OC(=O)[C@H](C)C(=O)[C@H](C)[C@@H](O[C@@H]2O[C@H](C)C[C@H](N(C)C)[C@H]2O)[C@@](C)(OC)C[C@@H](C)C(=O)/C(C)=C/[C@]1(C)OC(=O)NCCCSc1nc2ccccc2o1`, the MIC in the assay with Streptococcus pyogenes [1] is 2 µg/mL (≈ 2.49 µM); in assay [2] it was 4 µg/mL (≈ 4.98 µM); against Haemophilus influenzae [3], greater than 16 µg/mL; with Streptococcus pyogenes [4], greater than 16 µg/mL; in assay [5], greater than 16 µg/mL; in the assay on Streptococcus pyogenes [6] it was greater than 16 µg/mL. The MIC was greater than 16 µg/mL with Haemophilus influenzae [7]; 4 µg/mL (≈ 4.98 µM) in [8]; greater than 16 µg/mL with Streptococcus pneumoniae [9]; 4 µg/mL (≈ 4.98 µM) in the assay with Staphylococcus aureus [10]; greater than 16 µg/mL with Haemophilus influenzae [11]; greater than 16 µg/mL against Streptococcus pneumoniae [12]. Also, the MIC in assay [13] is 4 µg/mL (≈ 4.98 µM); in the assay with Streptococcus pyogenes [14], 2 µg/mL (≈ 2.49 µM); against Staphylococcus aureus [15], greater than 16 µg/mL; in the assay with Streptococcus pneumoniae [16], 16 µg/mL (≈ 19.9 µM); with Streptococcus pneumoniae [17] it was 2 µg/mL (≈ 2.49 µM); against Haemophilus influenzae [18] it was greater than 16 µg/mL.

With `CC[C@H]1OC(=O)[C@H](C)[C@@H](O[C@H]2C[C@@](C)(OC)[C@@H](O)[C@H](C)O2)[C@H](C)[C@@H](O[C@@H]2O[C@H](C)C[C@H](N(C)C)[C@H]2O)[C@](C)(OC)C[C@@H](C)C(=O)[C@H](C)[C@@H](O)[C@]1(C)O` [CLARITHROMYCIN], the MIC against Streptococcus pyogenes [1] was 0.031 µg/mL (≈ 0.0414 µM); in assay [2], 0.25 µg/mL (≈ 0.334 µM); with Haemophilus influenzae [3] it was 4 µg/mL (≈ 5.35 µM); with Streptococcus pyogenes [4] it was greater than 32 µg/mL; in assay [5], greater than 32 µg/mL; in the assay on Streptococcus pyogenes [6], 2 µg/mL (≈ 2.67 µM). Also, the MIC with Haemophilus influenzae [7] was 4 µg/mL (≈ 5.35 µM); in assay [8], 0.125 µg/mL (≈ 0.167 µM); in the assay on Streptococcus pneumoniae [9], 2 µg/mL (≈ 2.67 µM); against Staphylococcus aureus [10], 0.25 µg/mL (≈ 0.334 µM); in the assay on Haemophilus influenzae [11] it was 8 µg/mL (≈ 10.7 µM); against Streptococcus pneumoniae [12], greater than 32 µg/mL. Also, the MIC in [13] is 8 µg/mL (≈ 10.7 µM); in the assay with Streptococcus pyogenes [14] it was 0.031 µg/mL (≈ 0.0414 µM); in the assay on Staphylococcus aureus [15], greater than 32 µg/mL; in the assay with Streptococcus pneumoniae [16], 0.062 µg/mL (≈ 0.0829 µM); in the assay on Streptococcus pneumoniae [17], 0.031 µg/mL (≈ 0.0414 µM); in the assay with Haemophilus influenzae [18], 8 µg/mL (≈ 10.7 µM).

As to `CC[C@H]1OC(=O)[C@H](C)C(=O)[C@H](C)[C@@H](O[C@@H]2O[C@H](C)C[C@H](N(C)C)[C@H]2O)[C@@](C)(OC)C[C@@H](C)C(=O)[C@H](C)[C@H]2N(CCCSc3nncs3)C(=O)O[C@]12C`, the MIC in the assay with Streptococcus pyogenes [1] was 0.062 µg/mL (≈ 0.0804 µM); in assay [2], 0.25 µg/mL (≈ 0.324 µM); in the assay on Haemophilus influenzae [3], 2 µg/mL (≈ 2.59 µM); against Streptococcus pyogenes [4], greater than 16 µg/mL; in assay [5] it was greater than 16 µg/mL; in the assay on Streptococcus pyogenes [6], 1 µg/mL (≈ 1.3 µM). Moreover, the MIC in the assay on Haemophilus influenzae [7] is 2 µg/mL (≈ 2.59 µM); in [8], 0.5 µg/mL (≈ 0.648 µM); with Streptococcus pneumoniae [9], 0.5 µg/mL (≈ 0.648 µM); against Staphylococcus aureus [10], 0.25 µg/mL (≈ 0.324 µM); against Haemophilus influenzae [11], 2 µg/mL (≈ 2.59 µM); against Streptococcus pneumoniae [12], greater than 16 µg/mL. Further, the MIC was 0.25 µg/mL (≈ 0.324 µM) in assay [13]; 0.062 µg/mL (≈ 0.0804 µM) against Streptococcus pyogenes [14]; greater than 16 µg/mL in the assay with Staphylococcus aureus [15]; 2 µg/mL (≈ 2.59 µM) in the assay with Streptococcus pneumoniae [16]; no more than 0.016 µg/mL with Streptococcus pneumoniae [17]; 2 µg/mL (≈ 2.59 µM) against Haemophilus influenzae [18].
